# Measurements taken from ChEMBL document CHEMBL1149657, “Benzylamine histamine H(3) antagonists and serotonin reuptake inhibitors” (Bioorg Med Chem Lett, 2007).
# System: not listed separately
# Experiment: Drug level in rat brain at 10 mg/kg, po after 3 hrs
# Type: ADME, organism-based
# Set-up: dose 10 mg/kg, route oral
# Details: read-out: Drug uptake
row,Structure (SMILES),concentration at 3 h [nM]
1,CNCc1cc(C#CCCN2CCSCC2)ccc1Oc1ccc(SC)cc1,360
2,CNCc1cc(C#CCCN(C)C2CC2)ccc1Oc1ccc(SC)cc1,220
3,CNCc1cc(C#CCCN2CCC(F)CC2)ccc1Oc1ccc(SC)cc1,63
4,CNCc1cc(C#CCCNC2CC2)ccc1Oc1ccc(SC)cc1,320

# The remaining lines, values ahead:
row,concentration at 3 h [nM],Structure (SMILES)
1,1700,CNCc1cc(C#CCCN2CCOCC2)ccc1Oc1ccc(Cl)cc1
2,1420,CNCc1cc(C#CCCN2CCOCC2)ccc1Oc1cccc(F)c1
3,4650,CNCc1cc(C#CCCN2CCOCC2)ccc1Oc1ccc(C(F)(F)F)cc1
4,1860,CNCc1cc(C#CCCN2CCOCC2)ccc1Oc1ccc(Cl)c(C(F)(F)F)c1
5,5130,CNCc1cc(C#CCCN2CCOCC2)ccc1Oc1cccc(Cl)c1
6,440,CNCc1cc(C#CCCN2CCOCC2)ccc1Oc1ccc(F)cc1Cl

# Target: Sodium-dependent serotonin transporter (Rattus norvegicus, UniProt P31652)
# Sequence (P31652 whole entry): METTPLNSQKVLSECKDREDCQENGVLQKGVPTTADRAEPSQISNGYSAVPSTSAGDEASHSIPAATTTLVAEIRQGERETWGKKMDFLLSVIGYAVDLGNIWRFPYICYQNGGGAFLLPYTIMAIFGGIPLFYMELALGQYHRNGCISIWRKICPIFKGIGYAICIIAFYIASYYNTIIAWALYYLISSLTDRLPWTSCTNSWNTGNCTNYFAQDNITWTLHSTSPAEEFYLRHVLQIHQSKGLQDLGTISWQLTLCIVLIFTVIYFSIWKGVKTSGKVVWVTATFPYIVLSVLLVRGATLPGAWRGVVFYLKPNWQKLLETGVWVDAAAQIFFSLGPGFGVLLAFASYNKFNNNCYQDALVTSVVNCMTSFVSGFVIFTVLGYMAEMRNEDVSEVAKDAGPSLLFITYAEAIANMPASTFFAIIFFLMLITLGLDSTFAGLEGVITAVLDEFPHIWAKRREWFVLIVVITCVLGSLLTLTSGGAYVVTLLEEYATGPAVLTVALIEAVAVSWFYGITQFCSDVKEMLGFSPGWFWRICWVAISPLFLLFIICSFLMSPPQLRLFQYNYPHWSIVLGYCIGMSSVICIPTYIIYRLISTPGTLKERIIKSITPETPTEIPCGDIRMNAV
# Experiment: Binding affinity to rat SERT
# Details: not given
row,Ki [nM],Structure (SMILES)
1,0.5,CNCc1cc(Br)ccc1Oc1ccc(SC)cc1

# Target: Sodium-dependent serotonin transporter (Homo sapiens, UniProt P31645)
# Sequence (P31645 whole entry): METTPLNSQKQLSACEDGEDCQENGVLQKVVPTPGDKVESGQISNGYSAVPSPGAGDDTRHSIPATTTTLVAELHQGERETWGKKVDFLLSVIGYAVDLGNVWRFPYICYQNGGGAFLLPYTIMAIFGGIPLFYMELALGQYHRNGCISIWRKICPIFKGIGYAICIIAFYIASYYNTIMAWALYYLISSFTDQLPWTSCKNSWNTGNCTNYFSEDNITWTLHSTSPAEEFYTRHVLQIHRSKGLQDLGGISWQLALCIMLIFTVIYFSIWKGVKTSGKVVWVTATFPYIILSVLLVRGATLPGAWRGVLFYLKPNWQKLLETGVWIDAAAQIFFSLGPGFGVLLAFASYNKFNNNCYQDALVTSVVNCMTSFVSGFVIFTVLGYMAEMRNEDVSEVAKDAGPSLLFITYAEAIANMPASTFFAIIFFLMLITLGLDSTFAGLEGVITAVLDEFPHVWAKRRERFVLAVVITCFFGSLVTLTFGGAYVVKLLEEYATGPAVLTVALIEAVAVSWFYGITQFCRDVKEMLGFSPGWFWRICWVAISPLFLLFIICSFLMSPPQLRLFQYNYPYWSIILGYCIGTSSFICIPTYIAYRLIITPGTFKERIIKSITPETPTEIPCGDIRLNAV
# Experiment: Binding affinity to human SERT
# Details: not given
row,Ki [nM],Structure (SMILES)
1,2.7,COc1ccc([C@@H]2CN(C)Cc3cc(OCCCN4CCC(F)CC4)ccc32)cc1
2,26,CCN(CC)CCCOc1cc2c(cn1)C(c1ccc(Cl)c(Cl)c1)CN(C)C2 (stereo not given)
3,1.3,CNCc1cc(C#CCCN2CCNC(=O)C2)ccc1Oc1ccc(SC)cc1
4,1.7,CNCc1cc(Br)ccc1Oc1ccc(SC)cc1

# Target: Histamine H3 receptor (Homo sapiens, UniProt Q9Y5N1)
# Sequence (Q9Y5N1 whole entry): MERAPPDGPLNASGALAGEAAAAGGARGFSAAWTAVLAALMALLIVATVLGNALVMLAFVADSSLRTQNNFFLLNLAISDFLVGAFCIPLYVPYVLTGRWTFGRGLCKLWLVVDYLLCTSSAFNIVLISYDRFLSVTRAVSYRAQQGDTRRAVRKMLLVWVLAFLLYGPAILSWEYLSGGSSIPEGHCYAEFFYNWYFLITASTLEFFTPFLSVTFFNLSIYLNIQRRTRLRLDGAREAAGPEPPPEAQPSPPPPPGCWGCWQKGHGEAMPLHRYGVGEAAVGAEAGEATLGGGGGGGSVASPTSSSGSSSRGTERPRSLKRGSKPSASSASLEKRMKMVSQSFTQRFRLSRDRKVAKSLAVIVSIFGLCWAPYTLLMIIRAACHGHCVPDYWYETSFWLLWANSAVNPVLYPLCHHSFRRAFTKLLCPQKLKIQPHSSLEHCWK
# Experiment: Binding affinity to human histamine H3 receptor
# Details: not given
row,Ki [nM],Structure (SMILES)
1,7,CCN(CC)CCCOc1cc2c(cn1)C(c1ccc(Cl)c(Cl)c1)CN(C)C2 (stereo not given)
2,9000,CNCc1cc(Br)ccc1Oc1ccc(SC)cc1

# Target: Sodium-dependent noradrenaline transporter (Homo sapiens, UniProt P23975)
# Sequence (P23975 whole entry): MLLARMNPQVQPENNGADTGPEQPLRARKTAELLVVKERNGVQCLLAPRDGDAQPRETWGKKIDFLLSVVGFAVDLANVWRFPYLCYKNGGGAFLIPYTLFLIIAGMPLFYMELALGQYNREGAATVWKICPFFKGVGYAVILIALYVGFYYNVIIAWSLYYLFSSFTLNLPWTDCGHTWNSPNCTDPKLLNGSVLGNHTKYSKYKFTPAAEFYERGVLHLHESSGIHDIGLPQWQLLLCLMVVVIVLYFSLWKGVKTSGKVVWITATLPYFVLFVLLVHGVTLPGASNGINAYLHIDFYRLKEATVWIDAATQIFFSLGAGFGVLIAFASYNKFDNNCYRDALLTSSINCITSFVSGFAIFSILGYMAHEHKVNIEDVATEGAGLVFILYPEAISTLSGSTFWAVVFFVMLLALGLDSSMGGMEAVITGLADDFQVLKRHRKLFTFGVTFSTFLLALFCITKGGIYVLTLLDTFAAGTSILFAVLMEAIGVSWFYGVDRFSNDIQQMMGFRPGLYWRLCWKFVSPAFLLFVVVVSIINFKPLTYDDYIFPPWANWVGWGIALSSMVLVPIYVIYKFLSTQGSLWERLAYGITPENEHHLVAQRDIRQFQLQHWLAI
# Experiment: Binding affinity to human NET
# Details: not given
# Summary of the method: (§1)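 Human NET and DAT Ki values from one experiment run in triplicate.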
row,Structure (SMILES),Ki [nM]
1,CNCc1cc(C#CCCN(C)C2CC2)ccc1Oc1ccc(SC)cc1,250
2,CNCc1cc(C#CCCN2CCC(F)CC2)ccc1Oc1ccc(SC)cc1,96

# Next, values leading:
row,Ki [nM],Structure (SMILES)
1,290,CNCc1cc(C#CCCN2CCOCC2)ccc1Oc1ccc(SC)cc1
2,240,CNCc1cc(C#CCCN2CCOCC2)ccc1Oc1ccc(SC)c(C)c1

# Target: Sodium-dependent dopamine transporter (Homo sapiens, UniProt Q01959)
# Sequence (Q01959 whole entry): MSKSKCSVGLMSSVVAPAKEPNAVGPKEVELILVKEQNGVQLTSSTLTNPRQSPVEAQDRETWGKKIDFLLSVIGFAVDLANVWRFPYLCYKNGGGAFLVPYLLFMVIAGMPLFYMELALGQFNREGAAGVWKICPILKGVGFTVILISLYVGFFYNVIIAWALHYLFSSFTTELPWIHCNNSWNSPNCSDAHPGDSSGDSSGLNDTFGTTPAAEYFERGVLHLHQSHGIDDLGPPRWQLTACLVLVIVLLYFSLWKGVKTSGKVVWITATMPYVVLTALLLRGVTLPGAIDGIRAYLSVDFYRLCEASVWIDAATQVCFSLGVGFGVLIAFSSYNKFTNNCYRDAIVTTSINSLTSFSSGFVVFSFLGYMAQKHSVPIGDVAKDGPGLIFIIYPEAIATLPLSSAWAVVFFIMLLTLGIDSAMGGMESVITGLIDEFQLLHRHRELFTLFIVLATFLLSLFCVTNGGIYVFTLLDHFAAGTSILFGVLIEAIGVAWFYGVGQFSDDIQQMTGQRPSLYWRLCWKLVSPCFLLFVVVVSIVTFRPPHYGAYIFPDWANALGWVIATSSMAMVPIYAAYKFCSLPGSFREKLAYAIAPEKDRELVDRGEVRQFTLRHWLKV
# Experiment: Binding affinity to human DAT
# Details: not given
# Summary of the method: as §1
row,Structure (SMILES),Ki [nM]
1,CNCc1cc(C#CCCN(C)C2CC2)ccc1Oc1ccc(SC)cc1,400
2,CNCc1cc(C#CCCN2CCC(F)CC2)ccc1Oc1ccc(SC)cc1,190

# Continued, values first:
row,Ki [nM],Structure (SMILES)
1,700,CNCc1cc(C#CCCN2CCOCC2)ccc1Oc1ccc(SC)cc1
2,1000,CNCc1cc(C#CCCN2CCOCC2)ccc1Oc1ccc(SC)c(C)c1

# System: not listed separately
# Experiment: Plasma concentration in rat at 10 mg/kg, po after 1 hr
# Type: ADME, organism-based
# Set-up: dose 10 mg/kg, route oral
# Details: not given
row,Structure (SMILES),concentration at 1 h [nM]
1,CNCc1cc(C#CCCN2CCSCC2)ccc1Oc1ccc(SC)cc1,45
2,CNCc1cc(C#CCCN(C)C2CC2)ccc1Oc1ccc(SC)cc1,39
3,CNCc1cc(C#CCCN2CCC(F)CC2)ccc1Oc1ccc(SC)cc1,23
4,CNCc1cc(C#CCCNC2CC2)ccc1Oc1ccc(SC)cc1,17

# Other lines, results leading:
row,concentration at 1 h [nM],Structure (SMILES)
1,68,CNCc1cc(C#CCCN2CCOCC2)ccc1Oc1ccc(Cl)cc1
2,110,CNCc1cc(C#CCCN2CCOCC2)ccc1Oc1cccc(F)c1
3,240,CNCc1cc(C#CCCN2CCOCC2)ccc1Oc1ccc(C(F)(F)F)cc1
4,53,CNCc1cc(C#CCCN2CCOCC2)ccc1Oc1ccc(Cl)c(C(F)(F)F)c1
5,180,CNCc1cc(C#CCCN2CCOCC2)ccc1Oc1cccc(Cl)c1
6,30,CNCc1cc(C#CCCN2CCOCC2)ccc1Oc1ccc(F)cc1Cl

# System: not listed separately
# Experiment: Drug level in rat brain at 10 mg/kg, po after 1 hr
# Type: ADME, organism-based
# Set-up: dose 10 mg/kg, route oral
# Details: read-out: Drug uptake
row,Structure (SMILES),concentration at 1 h [nM]
1,CNCc1cc(C#CCCN2CCSCC2)ccc1Oc1ccc(SC)cc1,87
2,CNCc1cc(C#CCCN(C)C2CC2)ccc1Oc1ccc(SC)cc1,200
3,CNCc1cc(C#CCCN2CCC(F)CC2)ccc1Oc1ccc(SC)cc1,44
4,CNCc1cc(C#CCCNC2CC2)ccc1Oc1ccc(SC)cc1,120

# Now from value to molecule:
row,concentration at 1 h [nM],Structure (SMILES)
1,1380,CNCc1cc(C#CCCN2CCOCC2)ccc1Oc1ccc(Cl)cc1
2,820,CNCc1cc(C#CCCN2CCOCC2)ccc1Oc1cccc(F)c1
3,1770,CNCc1cc(C#CCCN2CCOCC2)ccc1Oc1ccc(C(F)(F)F)cc1
4,370,CNCc1cc(C#CCCN2CCOCC2)ccc1Oc1ccc(Cl)c(C(F)(F)F)c1
5,2370,CNCc1cc(C#CCCN2CCOCC2)ccc1Oc1cccc(Cl)c1
6,270,CNCc1cc(C#CCCN2CCOCC2)ccc1Oc1ccc(F)cc1Cl

# System: not listed separately
# Experiment: Plasma concentration in rat at 10 mg/kg, po after 3 hrs
# Type: ADME, organism-based
# Set-up: dose 10 mg/kg, route oral
# Details: not given
row,Structure (SMILES),concentration at 3 h [nM]
1,CNCc1cc(C#CCCN2CCSCC2)ccc1Oc1ccc(SC)cc1,360
2,CNCc1cc(C#CCCN(C)C2CC2)ccc1Oc1ccc(SC)cc1,24
3,CNCc1cc(C#CCCN2CCC(F)CC2)ccc1Oc1ccc(SC)cc1,8
4,CNCc1cc(C#CCCNC2CC2)ccc1Oc1ccc(SC)cc1,32

# Next, values leading:
row,concentration at 3 h [nM],Structure (SMILES)
1,40,CNCc1cc(C#CCCN2CCOCC2)ccc1Oc1ccc(Cl)cc1
2,91,CNCc1cc(C#CCCN2CCOCC2)ccc1Oc1cccc(F)c1
3,310,CNCc1cc(C#CCCN2CCOCC2)ccc1Oc1ccc(C(F)(F)F)cc1
4,120,CNCc1cc(C#CCCN2CCOCC2)ccc1Oc1ccc(Cl)c(C(F)(F)F)c1
5,230,CNCc1cc(C#CCCN2CCOCC2)ccc1Oc1cccc(Cl)c1
6,18,CNCc1cc(C#CCCN2CCOCC2)ccc1Oc1ccc(F)cc1Cl

# System: not listed separately
# Experiment: Plasma concentration in rat at 10 mg/kg, po after 6 hrs
# Type: ADME, organism-based
# Set-up: dose 10 mg/kg, route oral
# Details: not given
row,Structure (SMILES),concentration at 6 h [nM]
1,CNCc1cc(C#CCCN2CCSCC2)ccc1Oc1ccc(SC)cc1,250
2,CNCc1cc(C#CCCN(C)C2CC2)ccc1Oc1ccc(SC)cc1,12
3,CNCc1cc(C#CCCN2CCC(F)CC2)ccc1Oc1ccc(SC)cc1,10
4,CNCc1cc(C#CCCNC2CC2)ccc1Oc1ccc(SC)cc1,27

# Now from value to molecule:
row,concentration at 6 h [nM],Structure (SMILES)
1,28,CNCc1cc(C#CCCN2CCOCC2)ccc1Oc1ccc(Cl)cc1
2,48,CNCc1cc(C#CCCN2CCOCC2)ccc1Oc1cccc(F)c1
3,150,CNCc1cc(C#CCCN2CCOCC2)ccc1Oc1ccc(C(F)(F)F)cc1
4,110,CNCc1cc(C#CCCN2CCOCC2)ccc1Oc1ccc(Cl)c(C(F)(F)F)c1
5,270,CNCc1cc(C#CCCN2CCOCC2)ccc1Oc1cccc(Cl)c1
6,8,CNCc1cc(C#CCCN2CCOCC2)ccc1Oc1ccc(F)cc1Cl

# System: not listed separately
# Experiment: Drug level in rat brain at 10 mg/kg, po after 6 hrs
# Type: ADME, organism-based
# Set-up: dose 10 mg/kg, route oral
# Details: read-out: Drug uptake
row,Structure (SMILES),concentration at 6 h [nM]
1,CNCc1cc(C#CCCN2CCSCC2)ccc1Oc1ccc(SC)cc1,10
2,CNCc1cc(C#CCCN(C)C2CC2)ccc1Oc1ccc(SC)cc1,240
3,CNCc1cc(C#CCCN2CCC(F)CC2)ccc1Oc1ccc(SC)cc1,130
4,CNCc1cc(C#CCCNC2CC2)ccc1Oc1ccc(SC)cc1,520

# The remaining lines, values ahead:
row,concentration at 6 h [nM],Structure (SMILES)
1,1660,CNCc1cc(C#CCCN2CCOCC2)ccc1Oc1ccc(Cl)cc1
2,1870,CNCc1cc(C#CCCN2CCOCC2)ccc1Oc1cccc(F)c1
3,5400,CNCc1cc(C#CCCN2CCOCC2)ccc1Oc1ccc(C(F)(F)F)cc1
4,3560,CNCc1cc(C#CCCN2CCOCC2)ccc1Oc1ccc(Cl)c(C(F)(F)F)c1
5,10100,CNCc1cc(C#CCCN2CCOCC2)ccc1Oc1cccc(Cl)c1
6,400,CNCc1cc(C#CCCN2CCOCC2)ccc1Oc1ccc(F)cc1Cl
